Data from article PMC5684856 (Pharmacology Research & Perspectives, 2017).
“Also recorded” adds a separate entry of the source. Values belong to the compound of their own block, whether it stands above or below them.

Tests used:
[1] = ref Tsujihata et al. 2011; Ito et al. 2013; cited from earlier work
[2] = test system: healthy volunteers and T2DM patients; conditions: cited from earlier work
[3] = test system: mouse insulinoma MIN6 cells; experiment: Caspase 3/7 activity in MIN6 cells; assay type: cell-based; conditions: 72-h exposure
How it was run: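 MIN6 mouse insulinoma cells were grown in DMEM with 10% heat-inactivated FBS, penicillin/streptomycin and 0.0005% 2-mercaptoethanol. Cells were exposed to test compound or palmitic acid for 72 h in 10% FBS plus 0.5% BSA. Caspase-3/7 activity was read with a homogeneous fluorogenic caspase-3/7 kit. Triplicate determinations; means + SD.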

GPR40/FFAR1 = GPR40/FFAR1 (Mus musculus, UniProt Q76JU9); assay type: cell-based
Chain of GPR40/FFAR1 (Q76JU9 whole entry): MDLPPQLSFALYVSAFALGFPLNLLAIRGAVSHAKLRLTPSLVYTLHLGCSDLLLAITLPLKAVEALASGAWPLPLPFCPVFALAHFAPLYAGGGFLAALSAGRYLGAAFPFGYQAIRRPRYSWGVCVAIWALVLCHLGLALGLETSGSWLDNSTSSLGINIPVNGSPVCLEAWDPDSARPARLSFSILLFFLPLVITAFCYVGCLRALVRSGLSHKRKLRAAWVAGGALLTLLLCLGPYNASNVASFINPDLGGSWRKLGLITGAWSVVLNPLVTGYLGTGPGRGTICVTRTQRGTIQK
How it was run: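 CHO-DXB11 cells stably expressing mouse GPR40/FFAR1 were assayed for intracellular Ca2+ increases (FLIPR calcium dye, fluorescence imaging plate reader) in the presence of 10% FBS and 0.5% BSA. Triplicate determinations; means + SD.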

rat primary islets = experiment: Glucose-dependent insulin secretion in rat islets; assay type: cell-based, Sprague-Dawley rats; conditions: 1 h
Sprague-Dawley rats [4] = experiment: Effects on fasting glucose levels in Sprague-Dawley rats; assay type: in vivo, rat; conditions: fasted Sprague-Dawley rats
PPAR gamma = target: T1, PPAR gamma (Homo sapiens, UniProt P37231); experiment: Nuclear receptor reporter activation assay; assay type: cell-based
T1 sequence (P37231 1-505): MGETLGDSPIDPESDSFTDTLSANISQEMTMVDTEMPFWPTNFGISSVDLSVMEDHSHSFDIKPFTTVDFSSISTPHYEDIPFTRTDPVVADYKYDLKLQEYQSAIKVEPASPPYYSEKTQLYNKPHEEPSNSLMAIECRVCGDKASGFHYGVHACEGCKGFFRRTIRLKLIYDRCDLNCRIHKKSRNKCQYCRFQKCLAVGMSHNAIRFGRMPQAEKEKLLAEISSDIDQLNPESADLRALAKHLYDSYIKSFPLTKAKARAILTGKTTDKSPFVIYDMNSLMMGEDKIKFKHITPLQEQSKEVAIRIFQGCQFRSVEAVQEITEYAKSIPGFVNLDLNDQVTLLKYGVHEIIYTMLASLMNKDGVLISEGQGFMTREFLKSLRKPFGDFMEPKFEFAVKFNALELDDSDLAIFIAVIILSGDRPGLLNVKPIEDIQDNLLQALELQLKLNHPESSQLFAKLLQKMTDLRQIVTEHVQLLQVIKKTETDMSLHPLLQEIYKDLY

mouse GPR40/FFAR1 = mouse GPR40/FFAR1 (Mus musculus, UniProt Q76JU9); experiment: Intracellular calcium assay; assay type: cell-based
Chain of mouse GPR40/FFAR1 (Q76JU9 whole entry): as the sequence (Q76JU9 whole entry) above
How it was run: (§1)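 CHO-DXB11 cells stably expressing human, mouse or rat GPR40/FFAR1 were grown in Ham's F-12 with 10% heat-inactivated FBS and penicillin/streptomycin in 96-well plates. Test compounds were dissolved in DMSO. Ca2+ increases were measured in duplicate (FLIPR kit, fluorescence imaging reader) and expressed as % of fasiglifam Emax. EC50 was obtained by sigmoidal curve fit; means ± SD of 6 assays.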

Goto-Kakizaki (GK) rats [5] = experiment: Chronic 5-week treatment in Goto-Kakizaki rats; assay type: in vivo, rat
rat GPR40/FFAR1 = rat GPR40/FFAR1 (Rattus norvegicus, UniProt Q8K3T4); experiment: Intracellular calcium assay; assay type: cell-based
Chain of rat GPR40/FFAR1 (Q8K3T4 whole entry): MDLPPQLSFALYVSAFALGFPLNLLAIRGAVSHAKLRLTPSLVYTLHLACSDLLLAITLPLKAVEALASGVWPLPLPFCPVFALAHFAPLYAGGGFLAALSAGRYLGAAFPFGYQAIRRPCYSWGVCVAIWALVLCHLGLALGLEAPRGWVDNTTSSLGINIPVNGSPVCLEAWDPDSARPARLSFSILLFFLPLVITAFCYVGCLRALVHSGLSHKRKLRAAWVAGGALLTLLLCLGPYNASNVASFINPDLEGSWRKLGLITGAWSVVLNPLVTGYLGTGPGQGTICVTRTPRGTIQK
How it was run: as §1

human GPR40/FFAR1 = human GPR40/FFAR1 (Homo sapiens, UniProt O14842); experiment: Intracellular calcium assay; assay type: cell-based
Chain of human GPR40/FFAR1 (O14842 whole entry): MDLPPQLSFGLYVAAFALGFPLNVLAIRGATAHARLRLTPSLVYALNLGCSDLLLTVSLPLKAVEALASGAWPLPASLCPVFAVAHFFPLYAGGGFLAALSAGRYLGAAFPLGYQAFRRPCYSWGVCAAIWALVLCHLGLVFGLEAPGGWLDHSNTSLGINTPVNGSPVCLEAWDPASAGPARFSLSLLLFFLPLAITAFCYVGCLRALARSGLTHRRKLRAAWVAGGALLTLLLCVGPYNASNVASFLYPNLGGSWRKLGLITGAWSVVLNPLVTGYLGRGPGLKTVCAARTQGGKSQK
How it was run: as §1

[6] = Pharmacokinetic study in rats; assay type: in vivo, male Sprague-Dawley rats; conditions: rat
How it was run: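 Male Sprague-Dawley rats, 7 weeks old, received 3 mg kg−1 intravenously in N,N-dimethylacetamide/PEG400/water (4/4/2). After overnight fasting, others received 0.3, 1, 3 or 10 mg kg−1 orally as a suspension in 1% Tween 80 with 0.5% carboxymethyl cellulose. Plasma levels were analysed by noncompartmental analysis, with bioavailability from AUC. n = 3 per group; mean (SD).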

human GPR119 = target: T2, human GPR119 (Homo sapiens, UniProt Q8TDV5); experiment: cAMP reporter assay in CHO-K1 cells expressing human GPR119; assay type: cell-based
T2 sequence (Q8TDV5 1-335): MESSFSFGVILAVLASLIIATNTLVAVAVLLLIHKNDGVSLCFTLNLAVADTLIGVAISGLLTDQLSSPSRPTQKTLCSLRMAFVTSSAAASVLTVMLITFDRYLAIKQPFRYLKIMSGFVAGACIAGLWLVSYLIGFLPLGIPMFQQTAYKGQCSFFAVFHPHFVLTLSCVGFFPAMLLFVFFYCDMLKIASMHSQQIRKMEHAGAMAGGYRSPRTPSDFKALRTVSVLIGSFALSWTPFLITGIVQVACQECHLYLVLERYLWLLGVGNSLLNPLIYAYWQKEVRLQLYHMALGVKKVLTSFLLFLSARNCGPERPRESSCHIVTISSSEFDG
How it was run: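 CHO-K1 cells stably expressing human GPR119 were co-transfected with a Cre-luciferase reporter and a renilla luciferase control. Cells were incubated with test compound for 4 h, then lysed. Firefly and renilla luciferase activities were measured in duplicate by dual-luciferase chemiluminescence. AR231453 served as the control agonist.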

Sprague-Dawley rats [7] = experiment: Oral glucose tolerance test in Sprague-Dawley rats; assay type: in vivo, rat
How it was run: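 Male Sprague-Dawley rats, 7–8 weeks old, were fasted overnight and grouped by body weight (n = 10). Vehicle or test compound was given orally 60 min before oral glucose 1 g kg−1. Blood was sampled pre-dose, at −5 min, and at 5, 15, 30, 60 and 120 min. Plasma glucose was measured enzymatically and insulin by ultrasensitive rat insulin ELISA. AUCs covered −5 to 120 min (glucose) and −5 to 60 min (insulin). Dunnett's test; means + SEM.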

human GPR120/FFAR4 = target: T3, human GPR120/FFAR4 (Homo sapiens, UniProt Q5NUL3); experiment: Intracellular calcium assay; assay type: cell-based
T3 sequence (Q5NUL3 1-361): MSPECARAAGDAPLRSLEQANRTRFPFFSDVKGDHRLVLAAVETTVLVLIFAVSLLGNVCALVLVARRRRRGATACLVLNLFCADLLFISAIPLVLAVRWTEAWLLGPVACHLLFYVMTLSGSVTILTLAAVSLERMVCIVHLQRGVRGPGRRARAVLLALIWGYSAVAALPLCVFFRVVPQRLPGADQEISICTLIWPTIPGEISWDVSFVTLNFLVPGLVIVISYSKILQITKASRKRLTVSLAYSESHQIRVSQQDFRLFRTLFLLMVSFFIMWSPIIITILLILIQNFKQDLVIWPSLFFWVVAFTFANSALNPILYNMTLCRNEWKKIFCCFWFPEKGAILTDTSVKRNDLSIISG
How it was run: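 CHO-DXB11 cells were stably transfected with human GPR120/FFAR4 and grown in Ham's F-12 with 10% heat-inactivated FBS. Intracellular Ca2+ changes were measured in duplicate with a FLIPR calcium kit on a fluorescence imaging plate reader. Alpha-linolenic acid served as the control agonist.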

Goto-Kakizaki (GK) rats [8] = experiment: Oral glucose tolerance test in Goto-Kakizaki rats; assay type: in vivo, rat
How it was run: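 Male GK rats, 9–10 weeks old, were fasted overnight and grouped (n = 9–10) by fasting glucose and body weight. Vehicle or test compound was given orally, followed by oral glucose 1 g kg−1 60 min later. Blood was taken pre-dose, at −5 min, and at 5–180 min after glucose. Plasma glucose AUC covered −5 to 180 min and insulin AUC −5 to 60 min. Dunnett's test; means + SEM.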

[9] = male, Sprague-Dawley, plasma, iv, 3 mg/kg
[10] = male, Sprague-Dawley, plasma, po, 0.3 mg/kg
[11] = male, Sprague-Dawley, plasma, po, 1 mg/kg
[12] = male, Sprague-Dawley, plasma, po, 3 mg/kg
[13] = male, Sprague-Dawley, plasma, po, 10 mg/kg
[14] = 1 mg·kg^−1 p.o., 15 min after glucose challenge
[15] = p.o. 60 min before glucose 1 g kg^−1, vs vehicle

SMILES: Cc1cc(OCCCS(C)(=O)=O)cc(C)c1-c1cccc(COc2ccc3c(c2)OC[C@H]3CC(=O)O)c1 [fasiglifam]
pancreatic toxicity [1]: does not cause pancreatic toxicity
glucose-lowering effect ([2]; T2DM patients, ref Burant et al. 2012, Kaku et al. 2013): glucose‐lowering effect
hepatotoxicity (liver enzyme levels) ([2]; clinical, ref Kaku et al. 2015): increased liver enzyme levels
clinical parameters of glucose homeostasis ([2]; healthy human adults, ref Leifke et al. 2012): did not affect clinical parameters of glucose homeostasis
safety and tolerability ([2]; healthy volunteers, ref Naik et al. 2012): safe and well tolerated

caspase 3/7 activity ([3]; 300 μmol·L^−1 with 0.5% BSA): induced caspase 3/7 activity
EC50 (GPR40/FFAR1): 29 µM
SMILES: CCCCCCCCCCCCCCCC(=O)O [palmitic acid, reference compound]

SMILES: [Cl-].[K+] [KCl, reference compound]
insulin secretion in low glucose (rat primary islets; KCl positive control, 2 mmol·L^−1 glucose): significantly potentiated insulin secretion
insulin secretion in high glucose (rat primary islets; KCl positive control, 16 mmol·L^−1 glucose): significantly potentiated insulin secretion

SMILES: COc1ccc(Cl)cc1C(=O)NCCc1ccc(S(=O)(=O)NC(=O)NC2CCCCC2)cc1 [glibenclamide, reference compound]
fasting plasma glucose levels (Sprague-Dawley rats [4]; glibenclamide 10 mg·kg^−1 p.o.): significantly reduced the fasting plasma glucose levels

caspase 3/7 activity ([3]; even at 10 μmol·L^−1 with 0.5% BSA): did not induce caspase 3/7 activity
PPAR gamma activation (at 3 nmol·L^−1) (PPAR gamma; at 3 nmol·L^−1 as printed): 1%
agonistic activity in PPAR gamma-expressing cells (PPAR gamma; at 3 μmol·L^−1): did not show any agonistic activities
EC50 (mouse GPR40/FFAR1): 25 ± 4 nM
EC50 (rat GPR40/FFAR1): 27 ± 3 nM
EC50 (human GPR40/FFAR1): 35 ± 6 nM
AUC(0-inf) [6, 9]: 8960 ng·h/mL
Vd [6, 9]: 0.584 L/kg
clearance [6, 9]: 5.62 mL/min/kg
half-life [6, 9]: 115 min
AUC(0-inf) [6, 10]: 511 ng·h/mL
Cmax [6, 10]: 102 ng/mL
Tmax [6, 10]: 0.83 h
bioavailability [6, 10]: 57%
half-life [6, 10]: 149 min
AUC(0-inf) [6, 11]: 1450 ng·h/mL
Cmax [6, 11]: 264 ng/mL
Tmax [6, 11]: 2.67 h
bioavailability [6, 11]: 49%
half-life [6, 11]: 126 min
AUC(0-inf) [6, 12]: 4710 ng·h/mL
Cmax [6, 12]: 755 ng/mL
Tmax [6, 12]: 4 h
bioavailability [6, 12]: 53%
half-life [6, 12]: 128 min
AUC(0-inf) [6, 13]: 8430 ng·h/mL
Cmax [6, 13]: 1130 ng/mL
Tmax [6, 13]: 5.33 h
bioavailability [6, 13]: 28%
half-life [6, 13]: 125 min
time at which plasma concentrations reached maximum values ([6]; p.o., all tested doses (0.3-10 mg·kg^−1)): 0.83 to 5.33 h
hGPR119 activation (at 3 nmol·L^−1) (human GPR119; at 3 nmol·L^−1 as printed): 1%
agonistic activity in GPR119-expressing cells (human GPR119; at 3 μmol·L^−1): did not show any agonistic activities
hGPR120 activation (at 3 nmol·L^−1) (human GPR120/FFAR4; at 3 nmol·L^−1 as printed): 4%
agonistic activity in GPR120/FFAR4-expressing cells (human GPR120/FFAR4; at 3 μmol·L^−1): did not show any agonistic activities
EC50 (GPR40/FFAR1): 0.21 µM
SMILES: Cc1cc(OCCCS(C)(=O)=O)cc(C)c1-c1cccc(COc2ccc(-c3cc(O)n[s+]3[O-])cc2)c1 [MR1704, (R)‐5‐[4‐[3‐[2,6‐Dimethyl‐4‐[3‐(methylsulphonyl)propoxy]‐phenyl]benzyloxy]phenyl]‐isothiazol‐3‐ol 1‐oxide]
fasting plasma glucose levels (Sprague-Dawley rats [4]; even at 300 mg·kg^−1 p.o., 1 to 12 h after dosing): did not reduce the fasting plasma glucose levels
glycated hemoglobin (HbA1c) levels, effect in words (Goto-Kakizaki (GK) rats [5]; 3 mg·kg^−1 p.o. once daily, after 5 weeks): significantly reduced glycated hemoglobin (HbA1c) levels
pancreatic insulin content (Goto-Kakizaki (GK) rats [5]; after 5-week treatment, vs vehicle): without reducing pancreatic insulin content; also recorded: No significant difference was observed
nonfasting glucose levels (Goto-Kakizaki (GK) rats [5]; at least 1 mg·kg^−1 p.o. once daily, 5 weeks): reduced nonfasting glucose levels
body weight gain (Goto-Kakizaki (GK) rats [5]; once daily p.o., 5 weeks, vs vehicle-treated group): comparable body weight gain
insulin secretion in low glucose (rat primary islets; MR1704 3 μmol·L^−1, 2 mmol·L^−1 glucose): but not low glucose conditions
insulin secretion in high glucose (rat primary islets; MR1704 3 μmol·L^−1, 16 mmol·L^−1 glucose): markedly potentiated insulin secretion in high glucose
AUC of glucose levels during OGTT (Sprague-Dawley rats [7]; 1 mg·kg^−1 p.o.): significant reduction in the AUC of glucose levels
plasma insulin secretion during OGTT (Sprague-Dawley rats [7]; [14]): significantly enhanced
plasma glucose excursion during OGTT (Sprague-Dawley rats [7]; [15]): reduced plasma glucose excursion
AUC of glucose levels during OGTT (Goto-Kakizaki (GK) rats [8]; 1 mg·kg^−1 p.o.): significant reduction in the AUC of glucose levels
plasma insulin secretion during OGTT (Goto-Kakizaki (GK) rats [8]; [14]): significantly enhanced plasma insulin secretion
plasma glucose excursion during OGTT (Goto-Kakizaki (GK) rats [8]; [15]): reduced plasma glucose excursion
